Data published in PubChem BioAssay.
Calls of active or inactive are those of the source.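 The calls were made as follows, unless noted: active = NADPH fluorescence slope more negative than the mean of all samples by about 3 SD, 99.7% confidence; inactive = the rest.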

What was measured:
[1] = inhibitors of TNFa-induced NFkB p65 translocation, primary screen, imaging, HUVEC, MLSMR starter and 10KST1 sets (AID 438;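 active = inhibition above 20% together with a positive visual image hit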;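 also: compound added about 3h40 before a 20 min TNFalpha stimulation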;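 as to inhibition: signal is the nuclear over cytoplasmic p65 intensity ratio per well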); details: HUVEC TNFa-induced p65 nuclear translocation; cell count: measured here: nuclei count (cytotoxicity indicator), at 2.08 µM; inhibition: at 2 µM, stronger effect = higher value, 0% TNFa-plus-vehicle, 100% no-TNFa wells
[2] = reduction of polyQ htt aggregates in cells – imaging, exon1htt(103Q)mCFP cells, high-content imaging, primary screen (AID 483;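 active = visual image review flags a hit and inhibition of aggregation exceeds 20%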;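 also: compound exposure lasted 3 days before fixation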;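 as to nuclei count: percent of the per-plate median nuclei count of sample wells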); details: exon1htt(103Q)mCFP cell line, aggregate imaging, at 2 µM; inhibition of aggregation: stronger effect = higher value; nuclei count: measured here: cell count, toxicity
[3] = endothelial E-selectin expression blockers – imaging, HUVEC, immunofluorescence, MLSMR starter and 10KST1 sets, primary screen (AID 487;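 active = visually confirmed hit in the image check and inhibition above 20%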;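 as to inhibition: signal is fraction of cell area covered by stained E-selectin grains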;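 as to nuclei count: 100% = median nuclei count of all wells on the same plate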); details: HUVEC TNFalpha-induced E-selectin immunofluorescence imaging, at 2 µM; inhibition: stronger effect = higher value; nuclei count: measured here: cell number, toxicity
[4] = molecular target: Voltage-gated potassium channel subunit beta-2 (Rattus norvegicus) (UniProt P62483); test: inhibitors of rat Kvbeta2 reductase activity – biochemical, NADPH fluorescence, primary screen (AID 622;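 active = fluorescence slope higher than the sample average by over 3 SD, cut at about -0.22 in these data, passing the limit was not always enough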;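 also: slope of raw intensity against log time taken from 70 to 1610 s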); details: recombinant KvBeta, 4-cyanobenzaldehyde reduction, at 10 µM, stronger effect = higher value
Sequence of Voltage-gated potassium channel subunit beta-2 (Rattus norvegicus) (P62483 whole entry, looked up): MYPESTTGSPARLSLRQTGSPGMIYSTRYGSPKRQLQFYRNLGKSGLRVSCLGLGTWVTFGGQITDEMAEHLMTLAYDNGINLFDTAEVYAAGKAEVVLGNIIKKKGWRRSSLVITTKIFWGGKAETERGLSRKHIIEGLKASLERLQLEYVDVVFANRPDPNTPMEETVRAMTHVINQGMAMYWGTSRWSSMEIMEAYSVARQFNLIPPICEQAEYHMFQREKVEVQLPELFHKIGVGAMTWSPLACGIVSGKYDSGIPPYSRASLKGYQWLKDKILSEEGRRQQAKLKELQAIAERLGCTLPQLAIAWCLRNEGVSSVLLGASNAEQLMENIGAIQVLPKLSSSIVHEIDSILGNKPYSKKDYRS

[5] = molecular target: Voltage-gated potassium channel subunit beta-2 (Rattus norvegicus) (UniProt P62483); test: enhancers of rat Kvbeta2 NADPH turnover – biochemical, NADPH fluorescence, primary screen (AID 623); details: Recombinant KvBeta, NADPH fluorescence decrease slope, 10 min; at 10 µM; stronger effect = lower value;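 also: fluorescence intensity change per second fitted from 20 to 320 s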
[6] = molecular target: Muscarinic acetylcholine receptor M4 (Homo sapiens) (UniProt P08173); test: M4-linked GIRK flux change, two-sided – cell-based, HEK293 M4/GIRK, thallium flux, BTC-AM, M4 allosteric agonist project, primary screen (AID 625;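 active = fluorescence slope after compound addition differing from the mean of all tested samples at 99.7% confidence, mostly higher but some lower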;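 also: thallium influx through GIRK channels coupled to M4 in HEK293 cells with BTC-AM dye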); details: at 10 µM, actives lie on both sides
Sequence of Muscarinic acetylcholine receptor M4 (Homo sapiens) (P08173 whole entry, looked up): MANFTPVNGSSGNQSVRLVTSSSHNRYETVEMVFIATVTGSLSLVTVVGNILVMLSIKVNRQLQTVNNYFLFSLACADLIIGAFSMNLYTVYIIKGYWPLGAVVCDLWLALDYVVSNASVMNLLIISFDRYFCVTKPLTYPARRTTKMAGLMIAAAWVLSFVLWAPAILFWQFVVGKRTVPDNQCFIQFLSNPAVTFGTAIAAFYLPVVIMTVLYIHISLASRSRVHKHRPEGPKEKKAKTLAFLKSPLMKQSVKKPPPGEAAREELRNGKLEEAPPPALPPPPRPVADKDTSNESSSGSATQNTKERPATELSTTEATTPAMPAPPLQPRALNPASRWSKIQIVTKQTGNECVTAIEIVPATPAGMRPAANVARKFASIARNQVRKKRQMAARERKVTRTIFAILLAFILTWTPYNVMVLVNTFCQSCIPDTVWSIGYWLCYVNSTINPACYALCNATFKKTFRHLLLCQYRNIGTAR
Procedure, shortened: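 Assay system: HEK293 cells with M4 receptor and GIRK channels / Controls: carbachol and DMSO controls / Schedule: 1 h dye loading, 2 min kinetic read / Technique: kinetic fluorescence with BTC-AM dye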

[7] = blockers of RIG-like receptor reporter activation – cell-based, Sendai virus stimulus, luciferase, 10K MLSCN set, TLR/RLR signaling modifier project, primary screen (AID 602276;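 active = inhibition at or above 50% at 10 µM; inactive = inhibition below 50%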;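 also: firefly luciferase from ISG56 promoter only with Renilla not read in this screen; 0% = Sendai virus plus DMSO and 100% = medium plus DMSO without virus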); details: HEK293 RL24 IRF3 luciferase reporter, at 10 µM, stronger effect = higher value
[8] = TLR3 IRF3 reporter activation blockers – cell-based, poly I:C stimulus, luciferase, 10K MLSCN set, primary screen (AID 602277;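 active = inhibition of the reporter signal at or above 50%; inactive = inhibition below 50%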); details: HEK293-TLR3 RL24 IRF3 luciferase reporter, at 10 µM, stronger effect = higher value

Structure (SMILES)	cell count [1]	inhibition [1]	inhibition of aggregation [2]	nuclei count [2]	inhibition [3]	nuclei count [3]	fluorescence slope [4]	NADPH fluorescence slope [5]	fluorescence slope [6]	inhibition [7]	inhibition [8]
COc1cccc(NC(=O)CSc2nnc(-c3cccs3)n2C)c1	576	-8.5% (inactive)	19.8% (inactive)	65.7%	-65.4% (inactive)	95.9%	-0.278 (inactive)	-5e-05 (inactive)	0.00909 (inactive)	8.77% (inactive)	6.56% (inactive)
O=C(Nc1ccccc1)N(CCN1CCOCC1)Cc1ccccc1F	665	-4.1% (inactive)	-16.2% (inactive)	101%	-68% (inactive)	96.7%	-0.61 (inactive)	1.5e-05 (inactive)	0.00376 (inactive)	-14.2% (inactive)	-15.8% (inactive)
O=S(=O)(c1ccc(Br)s1)N1CCCCC1	479	-1.6% (inactive)	-18.8% (inactive)	100%	0.6% (inactive)	106%	-0.615 (inactive)	4.4e-05 (inactive)	0.00346 (inactive)	5.16% (inactive)	9.33% (inactive)
O=C(CSc1nc(-c2ccc(F)cc2)cs1)N1CCOCC1	311	9.3% (inactive)	20.5% (inactive)	95.1%	-45.8% (inactive)	93.6%	-0.462 (inactive)	2.4e-05 (inactive)	0.00525 (inactive)	-23.2% (inactive)	-106% (inactive)
Nc1nnc(SCC(=O)N2CCN(c3ccccc3)CC2)n1-c1ccccc1	774	-11.4% (inactive)	2% (inactive)	99.4%	-82% (inactive)	111%	-0.572 (inactive)	-3.7e-05 (inactive)	0.00636 (inactive)	10.7% (inactive)	21.1% (inactive)
CCOC(=O)C1=C(Cn2cnc3ccccc32)NC(=O)NC1c1cc(C)ccc1C (stereo not drawn)	562	-10.3% (inactive)	-15.4% (inactive)	106%	0.3% (inactive)	104%	-0.461 (inactive)	-1.9e-05 (inactive)	0.00427 (inactive)	27.2% (inactive)	19% (inactive)
CC(C)Oc1ccc(-c2nn(-c3ccccc3)cc2/C=c2\sc3ncnn3c2=O)cc1	335	-4.6% (inactive)	5.1% (inactive)	88.3%	-335% (inactive)	114%	-0.279 (inactive)	1e-05 (inactive)	0.00832 (inactive)	-16.4% (inactive)	-14.6% (inactive)
CCc1ccccc1NC(=O)CSc1nc2n[nH]c(C)c2c(=N)n1-c1ccc(OC)cc1	453	17.4% (inactive)	-1.3% (inactive)	104%	41.3% (inactive)	103%	-0.47 (inactive)	-4.8e-05 (inactive)	0.00766 (inactive)	15.1% (inactive)	20.3% (inactive)
CCOC(=O)Nc1ccc(OC)cc1S(=O)(=O)N1CCCCC1	714	3.3% (inactive)	-24% (inactive)	87.3%	-14.6% (inactive)	111%	-0.586 (inactive)	2.6e-05 (inactive)	0.00355 (inactive)	11.7% (inactive)	17% (inactive)
CN(C)/C=C(\C#N)c1nc2ccccc2[nH]1	468	11.9% (inactive)	-17.2% (inactive)	67.1%	-7.3% (inactive)	112%	-0.532 (inactive)	-3.9e-05 (inactive)	0.00457 (inactive)	-21.4% (inactive)	-44.6% (inactive)
COC(=O)c1ccccc1NC(=O)Cn1c(-c2nonc2N)nc2ccccc21	363	5.8% (inactive)	-2.5% (inactive)	1.9%	-162% (inactive)	102%	-0.537 (inactive)	-5.1e-05 (inactive)	0.00504 (inactive)	47.8% (inactive)	30% (inactive)
COc1ccc(OC)c(C(=O)c2nc3c(n2O)CCCCC3)c1	332	-1.1% (inactive)	-40.7% (inactive)	114%	-55% (inactive)	103%	-0.567 (inactive)	-6.5e-05 (inactive)	0.00381 (inactive)	5.91% (inactive)	7.03% (inactive)
Cc1nc(/N=C\N(C)C)sc1C(=O)Nc1ccccc1	602	1.5% (inactive)	-11.8% (inactive)	113%	-27.8% (inactive)	97.5%	-0.306 (inactive)	-2e-05 (inactive)	0.00595 (inactive)	-2.68% (inactive)	-18.9% (inactive)
CCCn1c2c(c(O)c(C(=O)NC)c1=O)CCCC2	323	3.4% (inactive)	-3.3% (inactive)	101%	-40.9% (inactive)	112%	-0.566 (inactive)	-6.4e-05 (inactive)	0.00821 (inactive)	26.6% (inactive)	25.6% (inactive)
CCN(CC)S(=O)(=O)c1ccc2c(c1)c(=O)c(C(=O)NCCOC)cn2C	203	6.9% (inactive)	2.8% (inactive)	100%	-24.6% (inactive)	112%	-0.231 (inactive)	-3.4e-05 (inactive)	0.00464 (inactive)	19.3% (inactive)	15.8% (inactive)
CCN(C(=O)c1c(-c2ccccc2)noc1C)c1ccccc1	600	1% (inactive)	1.1% (inactive)	106%	-39.7% (inactive)	95.6%	-0.534 (inactive)	-1.1e-05 (inactive)	0.00432 (inactive)	22.5% (inactive)	22.7% (inactive)
CC(=O)C1=C(O)C(=O)N(Cc2cccnc2)C1c1ccccc1 (stereo not drawn)	429	-2% (inactive)	-8.8% (inactive)	97.7%	-58.9% (inactive)	115%	-0.537 (inactive)	-2.4e-05 (inactive)	0.00492 (inactive)	6.76% (inactive)	18.6% (inactive)
CC(=O)Nc1ccc(N2CCN(Cc3ccccc3F)CC2)cc1	452	19.4% (inactive)	12.1% (inactive)	102%	34.5% (inactive)	120%	-0.579 (inactive)	-3.8e-05 (inactive)	0.0111 (inactive)	8.54% (inactive)	19% (inactive)
O=C(c1cc(-c2ccco2)nn1-c1cccc(Cl)c1)N1CCCCC1	502	-4.7% (inactive)	-5.1% (inactive)	91%	1.9% (inactive)	100%	-0.588 (inactive)	-1.4e-05 (inactive)	0.0049 (inactive)	22.9% (inactive)	36.1% (inactive)
CCCNC(=O)c1c(N)n(-c2cc(OC)cc(OC)c2)c2nc3ccccc3nc12	587	-7% (inactive)	3% (inactive)	93.7%	-89.1% (inactive)	135%	-0.367 (inactive)	2.2e-05 (inactive)	0.00602 (inactive)	8.54% (inactive)	-6.79% (inactive)
COc1ccc2c(c1)Sc1ccccc1N2CCN(C)C	676	-8.8% (inactive)	2.5% (inactive)	117%	-11.3% (inactive)	103%	-0.573 (inactive)	-2.9e-05 (inactive)	0.00495 (inactive)	8.63% (inactive)	14.5% (inactive)
CC(C)(C)OC(=O)NC(CCNC=C1C(=O)OC(C)(C)OC1=O)C(=O)O (stereo not drawn)	255	7.2% (inactive)	12.3% (inactive)	106%	-87% (inactive)	103%	-0.299 (inactive)	-5.2e-05 (inactive)	0.00613 (inactive)	5.28% (inactive)	0.81% (inactive)
CC1(C)CC(=O)c2cnc(NCc3ccco3)nc2C1	480	7.7% (inactive)	-7.2% (inactive)	96.1%	-165% (inactive)	150%	-0.407 (inactive)	-1.8e-05 (inactive)	0.00659 (inactive)	-11.5% (inactive)	-26.2% (inactive)
Cc1ccc(-c2nnn(CC(=O)N(CC(=O)NC3CCCCC3)c3cnc4ccccc4c3)n2)o1	300	-7.6% (inactive)	27.2% (inactive)	94.4%	-22.9% (inactive)	107%	-0.523 (inactive)	-2.2e-06 (inactive)	0.00469 (inactive)	21% (inactive)	24.7% (inactive)
CCn1c(=O)cc(OCC(=O)Nc2cc(C)ccn2)c2ccccc21	300	-0.6% (inactive)	-7.1% (inactive)	101%	-11.5% (inactive)	126%	-0.537 (inactive)	-5.7e-06 (inactive)	0.00495 (inactive)	13.4% (inactive)	21.3% (inactive)
N#Cc1c(/N=C/c2ccco2)sc2c1CCC2	657	11.9% (inactive)	0.6% (inactive)	105%	-12.4% (inactive)	104%	-0.507 (inactive)	-0.000202 (inactive)	0.00356 (inactive)	-16.4% (inactive)	-42.7% (inactive)
COc1ccccc1C(=O)Nc1ccccc1C(=O)N1CCCC1	675	-6.5% (inactive)	-2.4% (inactive)	108%	-95.5% (inactive)	115%	-0.583 (inactive)	-5.2e-05 (inactive)	0.00691 (inactive)	15.4% (inactive)	17% (inactive)
C=CCn1cnc2c(NCc3ccccc3)ncnc21	387	-13.3% (inactive)	3% (inactive)	98.8%	20.4% (inactive)	142%	-0.587 (inactive)	3.1e-05 (inactive)	0.00713 (inactive)	-54.3% (inactive)	-89% (inactive)
